Screening results as filed in PubChem BioAssay.
Env fusion inh – inhibitors of HIV Env-mediated cell fusion; hit rate 1.1% among 360,000; inhibition, % at 12.3 µM; AID 651610; HeLa-JRFL Env/CEM21 cell fusion, luciferase;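 active means mean replicate inhibition score of at least 50 and every replicate individually at or above 50; inconclusive means only one of the two criteria met; inactive means mean below 50 and not all replicates reaching 50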;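 further: 0% = plate neutral controls and 100% = maraviroc near 300 nM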
Cneo AK release – Cryptococcus neoformans lysis via adenylate kinase release; hit rate 0.2% among 360,000; AID 651654; lysis activity, % at 15 µM; C. neoformans lysis, adenylate kinase release luminescence, 4 h; normalised: neutral wells 0, clomiphene wells 100;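 active means mean lysis activity across replicates of at least 80%, whatever share of replicates individually reach that level; inactive means mean lysis activity below 80%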
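Assay system: Cryptococcus neoformans yeast cells / Dosing: single-point compound dose / Timing: 4 h at 37 °C static, read 1 h later / Measured by: luminescence of released adenylate kinase using an AK detection reagent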
ERAP1 inh – ERAP1 (human) enzyme inhibition; Q9NZ08; recombinant ERAP1, Leu-AMC fluorescence, 60 min; inhibition, % at 10.7 µM; hit rate 0.15% among 340,000; AID 652197;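 active means mean replicate inhibition of at least 30%, or all replicates individually reaching that 30% level; inactive means mean below 30% and not every replicate reaching it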;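 further: 0% = neutral control wells and 100% = L-leucinethiol positive control wells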
PGC1a acetyl inh – PGC1a acetylation modulation, inhibitor mode | U2OS PGC1a acetylation, AlphaScreen anti-acetyl-lysine; with virally co-expressed GCN5 acetyltransferase | inhibition, % at 15.6 µM | hit rate 0.17% among 350,000 | AID 651687;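 active means every replicate shows inhibition of at least 40%; inconclusive means mean inhibition at least 40% but some replicate below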;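 further: 0% = neutral control wells and 100% = positive control wells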
Ecoli rRNA inh – inhibits bacterial ribosomal RNA function over humanized ribosomes; E. coli WT GFP vs humanized-ribosome RFP mutants, fluorescence, 24 h; active compounds read low; DMSO median 0, no signal -100; hit rate 1.6% among 350,000; GFP signal change (wild-type ribosome), % (concentration not given with the values); AID 720706;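 active means significant combined selectivity score with lowered wild-type GFP, culture density cut under 30%, mutant RFP and density less affected; inactive means any of these conditions unmet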
FGF22 binding – FGF22 (human) thermal shift binding; recombinant FGF22 thermal shift, SYPRO orange fluorescence; percent of sucrose octasulfate shift, DMSO zero; Q9HCT0; hit rate 1.5% among 340,000; activity (Tm shift, normalised), % at 9.99 µM;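 active means mean Tm shift, scaled 0 neutral to 100 positive control, at about 1.3% or above, every replicate too, limit read from the data; inconclusive means no clear call, values can overlap the other calls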
Target sequence (Q9HCT0 whole entry, looked up): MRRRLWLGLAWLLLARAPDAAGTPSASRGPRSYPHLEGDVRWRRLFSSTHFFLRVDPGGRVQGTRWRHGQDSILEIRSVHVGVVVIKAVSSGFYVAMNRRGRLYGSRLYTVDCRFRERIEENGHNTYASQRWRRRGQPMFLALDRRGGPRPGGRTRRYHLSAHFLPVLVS
An asterisk follows results filed as active; ? = inconclusive; nt = no result shown; [ ] = dose if it differs, or a comment. In the library only some 3.5% were active in any assay of this set; here they are far more common.

SMILES	Env fusion inh	Cneo AK release	ERAP1 inh	PGC1a acetyl inh	Ecoli rRNA inh	FGF22 binding
CS(=O)(=O)N(CC(=O)NCC1CCCO1)c1cccc([N+](=O)[O-])c1 (stereo not given)	-8	nt	0	-4	11	43*
O=C(O)C1C2C=CC(C2)C1C(=O)Nc1cccc(C(=O)N2CCCCC2)c1 (stereo not given)	nt	1	-2	0	-2	0
CCOc1ccc(CCNC(=O)c2nnn(CC(=O)Nc3ccc(OC)c(OC)c3)c2N)cc1OCC	1	nt	1	nt	-5	0
O=C(Nc1ccc2[nH]c(=O)[nH]c2c1)c1cc(F)c(F)cc1Cl	-3	-8	nt	9	-10	1
CCN(CC)S(=O)(=O)c1ccc(C)c(NC(=O)COc2ccc(Cl)cc2Br)c1	nt	3	5	nt	-8	0
COc1ccc(OC)c(-n2c(CNC3CCN(Cc4ccccc4)CC3)nc3ccccc3c2=O)c1	-21	0	nt	-3	nt	nt
CN1/C(=C/C(=O)c2nc(S(C)(=O)=O)ncc2Cl)C(C)(C)c2ccccc21	nt	nt	nt	83*	nt	nt
COc1ccc(C(C(=O)NC2CCCCC2)N(C(=O)CCl)c2ccc(C)cc2)cc1 (stereo not given)	56*	nt	-3	nt	2	0
Fc1ccc(Oc2ncccn2)c(F)c1	6	0	-2	1	18	nt
COc1ccc(/C=N/NC(=S)NCCc2ccccc2)cc1	10	11	0	4	-22*	0
Cc1c(C(=O)NCc2ccc3c(c2)OCO3)oc2ccc(S(=O)(=O)N3CCCC3)cc12	22	-5	nt	15	nt	nt
COC(=O)[C@]1(C)N[C@H](CN(C)S(=O)(=O)c2ccccc2)[C@@H]2C(=O)N(Cc3ccccc3)C(=O)[C@@H]21	5	1	1	0	12	0
O=C1CSC(c2cccc([N+](=O)[O-])c2)N1c1ccccc1 (stereo not given)	13	-12	-2	17	17	0
O=C(CSc1n[nH]c(=O)n1C1CC1)Nc1ccc(F)c(Cl)c1	-3	2	-2	0	-8	0
Cc1cccn2cc(CNC(=O)C3CCCCC3)nc12	nt	4	nt	8	nt	nt
COc1ccc(-c2csc(NC(=O)CN3C(=O)NC4(CCCC4)C3=O)n2)cc1	1	1	-6	nt	0	0
O=C(NNC(=O)c1n[nH]c(=O)c2ccccc12)c1ccc(Br)cc1	-4	1	-1	-7	6	0
c1ccc(-c2cn(-c3ccccc3)c3[n+]2CCS3)cc1	29	1	6	2	-10	0
CO[C@H](CN(C)S(=O)(=O)c1ccc(Cl)cc1)[C@H](C)CN([C@H](C)CO)S(=O)(=O)c1cccc(Cl)c1	56*[16.7 µM]	-10	-5	-52	-4	0
C[C@H](O)C#Cc1ccc2c(c1)O[C@H](CN(C)C(=O)C1CCCCC1)[C@H](C)CN([C@@H](C)CO)S2(=O)=O	2[16.7 µM]	94*	2	13	-5	0
O=C(COc1ccccc1Br)Nc1ccccc1C(F)(F)F	-28	nt	1	-8	-1	43*
C[C@H](CO)N1C[C@H](C)[C@@H](CN(C)Cc2ccccc2)OCCCC[C@H](C)Oc2ccc(NS(=O)(=O)c3ccc(Cl)cc3)cc2C1=O	31[16.7 µM]	2	-1	2	-2	nt
O=C(Nc1ccc(Oc2ccccc2)cc1)c1csc([C@H]2C[C@H](O)[C@@H](CO)O2)n1	68*	0	-4	14	-1	0
Nc1cc(=O)[nH]c(N)n1	-15	-2	-2	-1	-13*	0
Cc1cc(C=O)c(C)n1-c1cc(C(=O)O)cc(C(=O)O)c1	-7	nt	4	-2	17	0
SMILES	Env fusion inh	Cneo AK release	ERAP1 inh	PGC1a acetyl inh	Ecoli rRNA inh	FGF22 binding
COc1cccc(CNC(=O)C2CCN(S(=O)(=O)c3ccc(-n4cnnn4)cc3)CC2)c1	22	11	5	nt	-1	43*
CCCc1cc(C(=O)NCc2ccc(OC)cc2)no1	85*	0	4	-4	0	0
Cc1noc(C)c1S(=O)(=O)Nc1ccc2c(c1)C(=O)N([C@@H](C)CO)C[C@H](C)[C@@H](CN(C)Cc1ccc3c(c1)OCO3)OCCCC[C@@H](C)O2	-38[16.7 µM]	101*	1	7	5	0
CNC(=O)c1nnsc1S(=O)(=O)c1ccc(Cl)cc1	13	-8	1	nt	-50	43*
CCOC(=O)C1CCCN(Cc2nc(N)nc(Nc3ccc(OC)cc3)n2)C1 (stereo not given)	70*	-2	nt	1	nt	nt
COc1ccc(-n2nnnc2C(CCc2ccccc2)N2CCN(C/C=C/c3ccccc3)CC2)cc1 (stereo not given)	-21	1	-2	4	-24	0
